# Experimental data as given in ChEMBL document CHEMBL2062474, “Discovery and preliminary SAR of bisbenzylisoquinoline alkaloids as inducers of C/EBPα” (Bioorg Med Chem, 2012).
# Assays:
# U-937 [1] = assay: Induction of rat C/EBPalpha expression transfected in human U937 cells after 24 hrs by luciferase reporter gene assay relative to ATRA; assay type: functional
# In short: (§1)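 Engineered U937 line (4X C/EBPα binding site driving a luciferase reporter) incubated 24 h with or without sample in 384-well plates, in triplicate, across multiple 2-fold doses. Luminescence was read after adding Britelite reagent. ATRA ran on each plate as positive control. Fold induction was normalized to ATRA induction.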
# U-937 [2] = assay: Induction of rat C/EBPalpha expression transfected in human U937 cells at 0.78 uM after 24 hrs by luciferase reporter gene assay relative to ATRA; assay type: functional
# In short: (§2)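 U937 cells carry a luciferase reporter driven by a multimerized C/EBPα binding site (U937 4X C/EBPα). Cells incubated 24 h with or without test sample in 384-well plates, then luciferase read by luminescence. ATRA included on each plate as positive control, and fold induction normalized to ATRA. Multiple 2-fold doses tested in triplicate.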
# U-937 [3] = assay: Cytotoxicity against human U937 cells after 24 hrs by alamar blue assay; assay type: cell-based; details: U-937, 24 h
# In short: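 U937 cells exposed to test sample for 24 h in 384-well format. Toxicity read by Alamar Blue fluorescence and expressed as growth relative to untreated U937 cells. Value is the concentration giving 50% growth inhibition, from multiple 2-fold doses tested in triplicate.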
# [4] = Cytotoxicity against human U937 cells assessed as cell growth at 0.78 uM after 24 hrs by alamar blue assay; assay type: cell-based, U-937; details: read-out: Activity
# In short: (§3)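 U937 cells incubated 24 h with test sample in multiple 2-fold doses, tested in triplicate, in 384-well format. Cell growth read by Alamar Blue fluorescence relative to untreated U937 cells. Value is growth at the concentration giving maximum C/EBPα fold induction.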
# U-937 [5] = assay: Induction of rat C/EBPalpha expression transfected in human U937 cells at 3.1 uM after 24 hrs by luciferase reporter gene assay relative to ATRA; assay type: functional; in short: as §2
# [6] = Cytotoxicity against human U937 cells assessed as cell growth at 3.1 uM after 24 hrs by alamar blue assay; assay type: cell-based, U-937; details: read-out: Activity; in short: as §3
# U-937 [7] = assay: Induction of rat C/EBPalpha expression transfected in human U937 cells at 25 uM after 24 hrs by luciferase reporter gene assay relative to ATRA; assay type: functional; in short: as §1
# [8] = Cytotoxicity against human U937 cells assessed as cell growth at 25 uM after 24 hrs by alamar blue assay; assay type: cell-based, U-937; details: read-out: Activity
# In short: (§4)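 U937 cells engineered with a multimerized C/EBPα binding site driving luciferase were incubated with compound in 384-well format, in triplicate, at multiple 2-fold doses. Toxicity was read by Alamar Blue fluorescence. Growth is expressed relative to untreated U937 cells.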
# U-937 [9] = assay: Induction of rat C/EBPalpha expression transfected in human U937 cells at 50 uM after 24 hrs by luciferase reporter gene assay relative to ATRA; assay type: functional; in short: as §1
# [10] = Cytotoxicity against human U937 cells assessed as cell growth at 50 uM after 24 hrs by alamar blue assay; assay type: cell-based, U-937; details: read-out: Activity; in short: as §4
# U-937 [11] = assay: Induction of rat C/EBPalpha expression transfected in human U937 cells at 6.2 uM after 24 hrs by luciferase reporter gene assay relative to ATRA; assay type: functional; in short: as §2
# [12] = Cytotoxicity against human U937 cells assessed as cell growth at 6.2 uM after 24 hrs by alamar blue assay; assay type: cell-based, U-937; details: read-out: Activity; in short: as §3
# U-937 [13] = assay: Induction of rat C/EBPalpha expression transfected in human U937 cells at 12 uM after 24 hrs by luciferase reporter gene assay relative to ATRA; assay type: functional; in short: as §1
# [14] = Cytotoxicity against human U937 cells assessed as cell growth at 12 uM after 24 hrs by alamar blue assay; assay type: cell-based, U-937; details: read-out: Activity; in short: as §4
# U-937 [15] = assay: Induction of rat C/EBPalpha expression transfected in human U937 cells after 24 hrs by luciferase reporter gene assay relative to control; assay type: functional; in short: as §2
# HL-60 = assay: Induction of rat C/EBPalpha expression transfected in human HL60 cells after 24 hrs by luciferase reporter gene assay relative to control; assay type: functional
smiles,measurement,setting,value
COc1ccc(C[C@H]2c3cc(OC)c(OC)c(OC)c3CC[N+]2(C)C)cc1Oc1ccc(C[C@H]2c3cc(OC)c4c(c3CCN2C)OCO4)cc1.[Cl-] [THALISTYLINE],MED,U-937 [1],>50 µM
same,fold change (FC),U-937 [2],0.9
same,IC50,U-937 [3],> 50 µM
same,"viability at 24 h, 0.78 µM",[4],133%
COc1ccc2cc1Oc1ccc(cc1)C[C@@H]1c3c(cc(OC)c4c3Oc3cc5c(cc3O4)CCN[C@@H]5C2)CCN1C [TELOBINE],MED,U-937 [1],1.5 µM
same,fold change (FC),U-937 [5],1.9
same,IC50,U-937 [3],12 µM
same,"viability at 24 h, 3.1 µM",[6],82%
COc1cc2c3c(O)c1OCc1ccc(cc1)C[C@@H]1c4c(cc(OC)c(OC)c4Oc4ccc(cc4)CC3=NCC2)CCN1C [CISSAMPAREINE],MED,U-937 [1],>50 µM
same,fold change (FC),U-937 [5],0.5
same,IC50,U-937 [3],> 50 µM
same,"viability at 24 h, 3.1 µM",[6],78%
COc1ccc2cc1Oc1ccc(cc1)C[C@H]1c3cc(c(OC)cc3CCN1C)Oc1c(OC)c(OC)cc3c1[C@H](C2)N(C)CC3 [FANCHININ],MED,U-937 [1],>50 µM
same,fold change (FC),U-937 [7],0.9
same,IC50,U-937 [3],> 50 µM
same,"viability at 24 h, 25 µM",[8],69%
COc1ccc2cc1Oc1ccc(cc1)C[C@H]1NCCc3cc(OC)c(cc31)Oc1c(O)c(OC)cc3c1CCN(C)[C@@H]3C2 [NORPANURENSINE],MED,U-937 [1],12 µM
same,fold change (FC),U-937 [9],2.5
same,IC50,U-937 [3],> 50 µM
same,"viability at 24 h, 50 µM",[10],113%
COc1ccc(C[C@H]2c3cc(OC)c(OC)c(OC)c3CC[N+]2(C)C)cc1Oc1ccc(C[C@H]2c3cc4c(c(OC)c3CC[N+]2(C)C)OCO4)cc1.[I-].[I-] [THALISTYLINE DIMETHOIODIDE],MED,U-937 [1],>50 µM
same,fold change (FC),U-937 [5],0.4
same,IC50,U-937 [3],> 50 µM
same,"viability at 24 h, 3.1 µM",[6],116%
COc1cc2c3cc1Oc1cc(ccc1O)C[C@@H]1c4c(cc(OC)c(O)c4Oc4cccc(c4)C[C@H]3N(C)CC2)CCN1C [CHONDODENDRINE],MED,U-937 [1],12 µM
same,fold change (FC),U-937 [7],1.9
same,IC50,U-937 [3],> 50 µM
COc1ccc2cc1Oc1ccc(cc1)CC1=NCCc3cc(OC)c(OC)c(c31)Oc1cc3c(cc1OC)CCN(C)[C@@H]3C2 [EPISTEPHANINE],MED,U-937 [1],>50 µM
same,fold change (FC),U-937 [11],0.9
same,IC50,U-937 [3],> 50 µM
same,"viability at 24 h, 6.2 µM",[12],99%
COc1ccc2cc1Oc1ccc(cc1)C[C@H]1c3c(cc4c(c3Oc3cc5c(cc3OC)CCN(C)[C@@H]5C2)OCO4)CCN1C [CEPHARANTHINE],MED,U-937 [1],12 µM
same,fold change (FC),U-937 [13],1
same,IC50,U-937 [3],> 50 µM
same,"viability at 24 h, 12 µM",[14],87%
COc1ccc2cc1Oc1ccc(cc1)C[C@H]1c3cc(c(OC)cc3CCN1C)Oc1c(O)c(OC)cc3c1[C@H](C2)N(C)CC3 [FANGCHINOLINE],MED,U-937 [1],25 µM
same,fold change (FC),U-937 [9],2
same,IC50,U-937 [3],> 50 µM
same,"viability at 24 h, 50 µM",[10],102%
COC1=CC2=C3[C@H](Cc4cc5c(c(c4)Oc4ccc(cc4)C[C@H]4c6cc7c(cc6CCN4C)OC[C@@]3(O7)C1=O)OCO5)N(C)CC2 [REPANDULINE],MED,U-937 [1],50 µM
same,fold change (FC),U-937 [9],1.5
same,IC50,U-937 [3],> 50 µM
same,"viability at 24 h, 50 µM",[10],67%
COc1cc2c3c4c1Oc1cc5c(cc1O4)[C@@H](Cc1ccc(O)c(c1)Oc1ccc(cc1)C[C@@H]3N(C)CC2)N(C)CC5 [TRIGILLETINE],MED,U-937 [1],>50 µM
same,fold change (FC),U-937 [5],0.8
same,IC50,U-937 [3],50 µM
same,"viability at 24 h, 3.1 µM",[6],108%
COc1ccc(CC2c3cc(OC)c(OC)cc3CCN2C)cc1OC (stereo unspecified) [LAUDANOSINE],MED,U-937 [1],>50 µM
same,fold change (FC),U-937 [7],0
COc1ccc2cc1Oc1ccc(cc1)C[C@H]1c3c(cc(OC)c(O)c3Oc3cc4c(cc3OC)CCN(C)[C@@H]4C2)CCN1C [HOMOAROMOLINE],MED,U-937 [1],3.1 µM
same,fold change (FC),U-937 [9],1.9
same,IC50,U-937 [3],> 50 µM
same,"viability at 24 h, 50 µM",[10],80%
COc1cc2c(cc1Oc1ccc(OC)c3c1C[C@H]1c4c(cc(OC)c(OC)c4-3)CCN1C)C[C@H]1c3c(cc(OC)c(OC)c3-2)CCN1C,MED,U-937 [1],>50 µM
same,fold change (FC),U-937 [7],0.9
same,IC50,U-937 [3],> 50 µM
same,"viability at 24 h, 25 µM",[8],61%
COc1ccc2cc1Oc1ccc(cc1)C[C@@H]1c3cc(c(OC)cc3CCN1C)Oc1c(OC)c(OC)cc3c1[C@H](C2)N(C)CC3 [ISOTETRANDRINE],MED,U-937 [1],12 µM
same,fold change (FC),U-937 [7],1.2
same,IC50,U-937 [3],> 50 µM
same,"viability at 24 h, 25 µM",[8],69%
COc1ccc2cc1Oc1ccc(cc1)C[C@@H]1c3cc(c(OC)cc3CCN1C)Oc1c(OC)c(OC)cc3c1[C@@H](C2)N(C)CC3 [PHAEANTHINE],MED,U-937 [1],>50 µM
same,fold change (FC),U-937 [13],0.75
same,IC50,U-937 [3],50 µM
same,"viability at 24 h, 12 µM",[14],104%
COc1cc2c3cc1Oc1c(O)c(OC)cc4c1[C@@H](Cc1ccc(O)c(c1)Oc1ccc(cc1)C[C@@H]3N(C)CC2)N(C)CC4 [OBAMEGINE],MED,U-937 [1],3 µM
same,fold change (FC),U-937 [13],2.6
same,IC50,U-937 [3],25 µM
same,"viability at 24 h, 12 µM",[14],89%
COc1cc2c3cc1Oc1c(OC)c(OC)cc4c1[C@H](Cc1ccc(O)c(c1)-c1cc(ccc1OC)C[C@H]3N(C)CC2)N(C)CC4 [FUNIFERINE],MED,U-937 [1],12 µM
same,fold change (FC),U-937 [9],2.2
same,IC50,U-937 [3],> 50 µM
same,"viability at 24 h, 50 µM",[10],94%
COc1cc2c(cc1O)[C@H]1Cc3c(cc(OC)c(OC)c3Oc3cc4c(cc3OC)CCN(C)[C@@H]4Cc3ccc(O)cc3)[C@@H](C2)N1C [HERVELINE O],MED,U-937 [1],>50 µM
same,fold change (FC),U-937 [7],0.46
same,IC50,U-937 [3],> 50 µM
same,"viability at 24 h, 25 µM",[8],108%
COc1cc2c3cc1Oc1c(OC)c(OC)cc4c1[C@H](Cc1cc5c(c(c1)Oc1ccc(cc1)C[C@@H]3N(C)CC2)OCO5)N(C)CC4 [TENUIPINE],MED,U-937 [1],25 µM
same,fold change (FC),U-937 [7],1.4
same,IC50,U-937 [3],> 50 µM
same,"viability at 24 h, 25 µM",[8],105%
COc1cc2c3cc1Oc1c(OC)c(OC)cc4c1[C@@H](Cc1ccc(O)c(c1)Oc1ccc(cc1)C[C@@H]3N(C)CC2)N(C)CC4 [BERBAMINE],MED,U-937 [1],25 µM
same,fold change (FC),U-937 [9],1.2
same,IC50,U-937 [3],> 50 µM
same,"viability at 24 h, 50 µM",[10],70%
CC1=C(/C=C/C(C)=C/C=C/C(C)=C/C(=O)O)C(C)(C)CCC1 [TRETINOIN],fold change (FC),U-937 [15],2
same,fold change (FC),HL-60,2
COc1ccc2cc1-c1cc(ccc1O)C[C@H]1c3cc4c(cc3CCN1C)Oc1c(OC)cc3c(c1O4)[C@H](C2)N(C)CC3 [TILIACORININE],MED,U-937 [1],12 µM
same,fold change (FC),U-937 [13],1.9
same,IC50,U-937 [3],25 µM
same,"viability at 24 h, 12 µM",[14],63%
